How the values were obtained:
Type in all cases: functional
[1] = system: NCI-H460; experiment: Growth inhibition of human NCI-H460 cells incubated for 48 hrs by sulforhodamine B assay; details: NCI-H460, 48 h
How it was run: (§1)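 NCI-60 five-dose SRB assay in RPMI 1640 with 5% FBS, 37 °C, 5% CO2. Compound given at five tenfold dilutions, 0.01–100 µM, for 48 h. Adherent cells fixed with TCA, suspension cells with 16% final TCA. Bound SRB read at 515 nm and growth calculated against time-zero and untreated controls. GI50 taken from dose–response curves as the concentration giving a 50% decrease in net cell growth.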

[2] = system: SNB-75; experiment: Growth inhibition of human SNB75 cells incubated for 48 hrs by sulforhodamine B assay; details: SNB-75, 48 h
How it was run: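 NCI-60 five-dose SRB assay. Cells were exposed for 48 h to tenfold dilutions of 0.01, 0.1, 1, 10 and 100 µM, in RPMI 1640 with 5% FBS. Plates fixed with TCA at the time of drug addition served as the time-zero reference. GI50 is the concentration giving a 50% reduction in net growth. TGI is total growth inhibition. LC50 is a net 50% loss of the initial cells.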

[3] = system: OVCAR-4; experiment: Growth inhibition of human OVCAR4 cells incubated for 48 hrs by sulforhodamine B assay; details: OVCAR-4, 48 h; how it was run: as §1
[4] = system: A498; experiment: Growth inhibition of human A498 cells incubated for 48 hrs by sulforhodamine B assay; details: A498, 48 h
How it was run: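 NCI-60 five-dose mode: five tenfold dilutions (0.01, 0.1, 1, 10, 100 µM) are applied for 48 h to cells in RPMI 1640 with 5% FBS at 37 °C. Endpoint is TCA fixation with sulforhodamine B read at 515 nm. % growth comes from the 0 h and control absorbances. GI50 is the concentration giving a 50% reduction in net cell growth.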

[5] = system: MCF7; experiment: Growth inhibition of human MCF7 cells incubated for 48 hrs by sulforhodamine B assay; details: MCF7, 48 h; how it was run: as §1
[6] = system: SNB-75; experiment: Cell cycle arrest in human SNB75 cells assessed as accumulation in preG1 phase at 2 uM incubated for 24 hrs by propidium iodide based flow cytometry (reference value: 1.85 %)
How it was run: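 SNB-75 cells were exposed to 2 µM for 24 h at 37 °C, 5% CO2, then washed with PBS and fixed in 70% ethanol on ice for 15 min. They were stained 1 h at room temperature with 50 µg/mL propidium iodide, 0.1 mg/mL RNase A and 0.05% Triton X-100. DNA content was read by flow cytometry to give the % of cells in pre-G1, G0/G1, S and G2/M.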

[7] = system: SW-620; experiment: Growth inhibition of human SW620 cells assessed as cell viability at 100 uM incubated for 48 hrs by sulforhodamine B assay; details: SW-620, 48 h, read-out: Activity
[8] = system: PC-3; experiment: Growth inhibition of human PC3 cells assessed as cell viability at 1 uM incubated for 48 hrs by sulforhodamine B assay; details: PC-3, 48 h, read-out: Activity
[9] = system: OVCAR-5; experiment: Growth inhibition of human OVCAR5 cells assessed as cell viability at 1 uM incubated for 48 hrs by sulforhodamine B assay; details: OVCAR-5, 48 h, read-out: Activity
[10] = system: M14; experiment: Growth inhibition of human M14 cells assessed as cell viability at 1 uM incubated for 48 hrs by sulforhodamine B assay; details: M14, 48 h, read-out: Activity
[11] = system: HCC 2998; experiment: Growth inhibition of human HCC2998 cells assessed as cell viability at 1 uM incubated for 48 hrs by sulforhodamine B assay; details: HCC 2998, 48 h, read-out: Activity
[12] = system: CCRF-CEM; experiment: Growth inhibition of human CCRF-CEM cells assessed as cell viability at 1 uM incubated for 48 hrs by sulforhodamine B assay; details: read-out: Activity
[13] = system: OVCAR-4; experiment: Growth inhibition of human OVCAR4 cells assessed as cell viability at 0.1 uM incubated for 48 hrs by sulforhodamine B assay; details: OVCAR-4, 48 h, read-out: Activity
[14] = system: UACC-62; experiment: Growth inhibition of human UACC62 cells assessed as cell viability at 0.1 uM incubated for 48 hrs by sulforhodamine B assay; details: UACC-62, 48 h, read-out: Activity
[15] = system: SK-MEL-2; experiment: Growth inhibition of human SK-MEL-2 cells assessed as cell viability at 0.1 uM incubated for 48 hrs by sulforhodamine B assay; details: SK-MEL-2, 48 h, read-out: Activity
[16] = system: MDA-MB-468; experiment: Growth inhibition of human MDA-MB-468 cells assessed as cell viability at 0.001 uM incubated for 48 hrs by sulforhodamine B assay relative to control; details: MDA-MB-468, 48 h, read-out: Activity
[17] = system: SN12C; experiment: Growth inhibition of human SN12C cells assessed as cell viability at 0.001 uM incubated for 48 hrs by sulforhodamine B assay relative to control; details: read-out: Activity
[18] = system: NCI/ADR-RES; experiment: Growth inhibition of human NCI/ADR-RES cells assessed as cell viability at 0.001 uM incubated for 48 hrs by sulforhodamine B assay relative to control; details: read-out: Activity
[19] = system: SK-MEL-5; experiment: Growth inhibition of human SK-MEL-5 cells assessed as cell viability at 0.001 uM incubated for 48 hrs by sulforhodamine B assay relative to control; details: SK-MEL-5, 48 h, read-out: Activity
[20] = system: LOX IMVI; experiment: Growth inhibition of human LOXIMVI cells assessed as cell viability at 0.001 uM incubated for 48 hrs by sulforhodamine B assay relative to control; details: read-out: Activity
[21] = system: MOLT-4; experiment: Growth inhibition of human MOLT4 cells assessed as cell viability at 0.001 uM incubated for 48 hrs by sulforhodamine B assay relative to control; details: MOLT-4, 48 h, read-out: Activity
[22] = read-out: LC50 (the source's name)
[23] = read-out: pLC50 (the source's name) (converted)

Which results are given for CC1=C(C(=O)OCc2ccccc2)C(c2ccc3c(c2)OCO3)n2c(nc3ccccc32)N1 (racemic)?
GI50 ([1]; read-out: GI50): 0.36 µM; CC50 [1, 22]: > 100 µM; TGI ([1]; read-out: TGI): > 100 µM; GI50 ([1]; read-out: pGI50 (converted)): 0.363 µM; CC50 [1, 23]: > 100 µM; TGI ([1]; read-out: pTGI): > 100 µM; GI50 ([2]; read-out: GI50): 0.22 µM; LC50 (concentration giving 50% net loss of initial cells) ([2]; read-out: LC50): > 100 µM; TGI ([2]; read-out: TGI): 0.8 µM; GI50 ([2]; read-out: pGI50 (converted)): 0.214 µM; LC50 (concentration giving 50% net loss of initial cells) ([2]; read-out: pLC50 (converted)): > 100 µM; TGI ([2]; read-out: pTGI (converted)): 0.794 µM; GI50 ([3]; read-out: GI50): 13.3 µM; CC50 [3, 22]: > 100 µM; TGI ([3]; read-out: TGI): > 100 µM; GI50 ([3]; read-out: pGI50 (converted)): 13.2 µM; CC50 [3, 23]: > 100 µM; TGI ([3]; read-out: pTGI): > 100 µM; GI50 ([4]; read-out: GI50): 0.36 µM; CC50 [4, 22]: > 100 µM; TGI ([4]; read-out: TGI): > 100 µM; GI50 ([4]; read-out: pGI50 (converted)): 0.363 µM; CC50 [4, 23]: > 100 µM; TGI ([4]; read-out: pTGI): > 100 µM; GI50 ([5]; read-out: GI50): 0.32 µM; CC50 [5, 22]: > 100 µM; TGI ([5]; read-out: TGI): > 100 µM; GI50 ([5]; read-out: pGI50 (converted)): 0.316 µM; CC50 [5, 23]: > 100 µM; TGI ([5]; read-out: pTGI): > 100 µM; Activity [6]: 24.82%; viability at 100 µM [7]: 6%; viability at 1 µM [8]: 35%; viability at 1 µM [9]: 52%; viability at 1 µM [10]: 30%; viability at 1 µM [11]: 59%; viability at 1 µM [12]: 19%; viability at 0.1 µM [13]: 90%; viability at 0.1 µM [14]: 80%; viability at 0.1 µM [15]: 101%; viability at 0.001 µM [16]: 90%; viability at 0.001 µM [17]: 89%; viability at 0.001 µM [18]: 93%; viability at 0.001 µM [19]: 98%; viability at 0.001 µM [20]: 93%; viability at 0.001 µM [21]: 96%
